{
  "source": "paper PMC12444810",
  "about": "(Chemmedchem, 2025)",
  "key": {"[1]": {"tested_on": "EGFP‐recombinant MeV (MeV‐EGFP)", "assay": "Viral entry inhibition assay", "assay_type": "cell-based, measles virus", "conditions": "ratio of IC50 values in the viral entry inhibition assay", "how_it_was_run": "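Vero/hSLAM cells were infected with EGFP‑recombinant MeV in the presence of test compound for 1 h. Virus medium was removed and cells were kept 48 h in medium containing 100 µM of the parent fusion‑inhibitor peptide. Fluorescent infected cells were counted to give IC50, in triplicate. The ratio is taken against the parent peptide's IC50, measured under the same conditions.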"}, "MeV‐F [2]": {"target": "T1, MeV‐F (Measles virus, UniProt Q786F3)", "T1 sequence (Q786F3 113-550 limits assumed)": "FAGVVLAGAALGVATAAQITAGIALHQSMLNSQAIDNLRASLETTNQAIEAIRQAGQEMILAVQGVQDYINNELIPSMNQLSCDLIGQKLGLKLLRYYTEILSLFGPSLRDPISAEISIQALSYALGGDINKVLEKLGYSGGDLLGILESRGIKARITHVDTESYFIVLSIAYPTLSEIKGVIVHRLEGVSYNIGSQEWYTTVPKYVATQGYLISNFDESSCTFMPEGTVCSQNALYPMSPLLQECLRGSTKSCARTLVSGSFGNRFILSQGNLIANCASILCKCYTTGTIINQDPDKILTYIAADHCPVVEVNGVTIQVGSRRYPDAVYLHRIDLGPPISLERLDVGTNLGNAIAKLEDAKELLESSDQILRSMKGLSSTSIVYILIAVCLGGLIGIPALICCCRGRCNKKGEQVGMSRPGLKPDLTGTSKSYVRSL", "T1 sequence (Q786F3 24-112 limits assumed)": "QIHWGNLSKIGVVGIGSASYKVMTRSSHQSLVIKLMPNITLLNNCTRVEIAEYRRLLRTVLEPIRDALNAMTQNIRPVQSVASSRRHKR", "assay": "Cell-to-cell fusion assay", "assay_type": "cell-based", "conditions": "0.5 µM peptide, triplicate (Figure S2)", "how_it_was_run": "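Vero cells stably expressing human SLAM were transfected with plasmids encoding MeV‑F, MeV‑H and EGFP, then incubated with test compound for 24 h. Syncytium formation was judged by EGFP fluorescence imaging. Controls were cells without peptide and cells transfected with EGFP plasmid alone. Run in triplicate.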"}, "Vero/SLAM cells": {"tested_on": "Vero/SLAM cells", "assay": "CCK-8 cytotoxicity assay", "assay_type": "cell-based", "conditions": "CCK-8 assay, 100 µM, 24 h; result in words"}, "[3]": {"assay": "PAMPA passive membrane permeability", "assay_type": "in vitro ADME", "conditions": "for passive membrane permeability, in words: 10 µM, 13 h incubation, triplicate"}, "MeV‐F [4]": {"tested_on": "MeV‐F", "conditions": "cited from earlier work; for IC50: reported value"}, "[5]": {"tested_on": "fusion protein of canine distemper virus", "conditions": "cited from earlier work"}},
  "note": "Non-standard residues stand in square brackets, D forms with d. Residues, ends and D or L forms follow the SMILES beside them. *: point of attachment. Phe(4-F) = N[C@@H](Cc1ccc(F)cc1)C(=O)O; Cbz = O=C(OCc1ccccc1)*",
  "data": [
    {"smiles": "NC(=O)CNC(=O)[C@H](Cc1ccc(F)cc1)NC(=O)[C@@H](Cc1ccccc1)NC(=O)OCc1ccccc1", "note": "[FIP‐F2pF‐NH2] (Cbz-[dF]-[Phe(4-F)]-Gly-NH2)", "values": [
      {"measurement": "enhancement in inhibitory activity compared to FIP", "setting": "[1]", "value": 23, "unit": "fold"},
      {"measurement": "inhibition of syncytia formation, comparison of the two compounds", "setting": "MeV‐F [2]", "value": "stronger inhibitor than FIP‐ZoF‐NH2"},
      {"measurement": "cytotoxicity to Vero/SLAM cells", "setting": "Vero/SLAM cells", "value": "did not exhibit cytotoxicity"},
      {"measurement": "Papp at 13 h, 10 µM", "setting": "[3]", "value": "1.4 ± 0.1", "unit": "×10⁻⁶ cm/s"}
    ]},
    {"smiles": "N=C(N)NCCC[C@@H](NC(=O)[C@H](Cc1ccccc1)NC(=O)[C@@H](Cc1ccccc1)NC(=O)OCc1ccccc1)C(N)=O", "note": "[FIP‐G3r‐NH2] (Cbz-[dF]-Phe-[dR]-NH2)", "values": [
      {"measurement": "cytotoxicity to Vero/SLAM cells", "setting": "Vero/SLAM cells", "value": "did not exhibit cytotoxicity"},
      {"measurement": "passive membrane permeability, in words", "setting": "[3]", "value": "did not passively permeate the lipid membrane"},
      {"measurement": "IC50", "setting": "MeV‐F [4]", "value": 210, "unit": "nM"}
    ]},
    {"smiles": "O=C(O)CNC(=O)[C@H](Cc1ccccc1)NC(=O)[C@@H](Cc1ccccc1)NC(=O)OCc1ccccc1", "note": "[FIP] (Cbz-[dF]-Phe-Gly-OH)", "values": [
      {"measurement": "cytotoxicity to Vero/SLAM cells", "setting": "Vero/SLAM cells", "value": "did not exhibit cytotoxicity"},
      {"measurement": "passive membrane permeability, in words", "setting": "[3]", "value": "negligible level of permeability"},
      {"measurement": "IC50", "setting": "MeV‐F [4]", "value": 1300, "unit": "nM"},
      {"measurement": "inhibition of canine distemper virus fusion protein", "setting": "[5]", "value": "does not inhibit"}
    ]},
    {"smiles": "NC(=O)CNC(=O)[C@H](Cc1ccccc1)NC(=O)[C@@H](Cc1ccccc1)NC(=O)OCc1ccccc1", "note": "[FIP‐NH2] (Cbz-[dF]-Phe-Gly-NH2)", "values": [
      {"measurement": "Papp at 13 h, 10 µM", "setting": "[3]", "value": "1.2 ± 0.2", "unit": "×10⁻⁶ cm/s"},
      {"measurement": "inhibitory activity compared to the original FIP", "setting": "MeV‐F [4]; authors' previous study", "value": "slight improvement in inhibitory activity"}
    ]}
  ]
}
